ChEMBL document CHEMBL1126924, “R2 C-terminal peptide inhibition of mammalian and yeast ribonucleotide reductase” (J Med Chem, 1993)
Square brackets hold non-standard residues; d marks the D form. Peptide text beside a SMILES is read from it. aThr = C[C@H](O)[C@H](N)C(=O)O

Experiments:
[1] = target: Ribonucleoside-diphosphate reductase RR1 (Homo sapiens) (UniProt P23921+Q7LG56+P31350); test: Relative inhibitory potency against mammalian ribonucleotide reductase; format: protein-complex assay
[2] = target: T1, Ribonucleoside-diphosphate reductase RR1 (Homo sapiens, UniProt P23921+P31350+Q7LG56); test: Inhibition of mammalian ribonucleotide reductase; format: protein-complex assay
T1 sequence (P23921 whole entry): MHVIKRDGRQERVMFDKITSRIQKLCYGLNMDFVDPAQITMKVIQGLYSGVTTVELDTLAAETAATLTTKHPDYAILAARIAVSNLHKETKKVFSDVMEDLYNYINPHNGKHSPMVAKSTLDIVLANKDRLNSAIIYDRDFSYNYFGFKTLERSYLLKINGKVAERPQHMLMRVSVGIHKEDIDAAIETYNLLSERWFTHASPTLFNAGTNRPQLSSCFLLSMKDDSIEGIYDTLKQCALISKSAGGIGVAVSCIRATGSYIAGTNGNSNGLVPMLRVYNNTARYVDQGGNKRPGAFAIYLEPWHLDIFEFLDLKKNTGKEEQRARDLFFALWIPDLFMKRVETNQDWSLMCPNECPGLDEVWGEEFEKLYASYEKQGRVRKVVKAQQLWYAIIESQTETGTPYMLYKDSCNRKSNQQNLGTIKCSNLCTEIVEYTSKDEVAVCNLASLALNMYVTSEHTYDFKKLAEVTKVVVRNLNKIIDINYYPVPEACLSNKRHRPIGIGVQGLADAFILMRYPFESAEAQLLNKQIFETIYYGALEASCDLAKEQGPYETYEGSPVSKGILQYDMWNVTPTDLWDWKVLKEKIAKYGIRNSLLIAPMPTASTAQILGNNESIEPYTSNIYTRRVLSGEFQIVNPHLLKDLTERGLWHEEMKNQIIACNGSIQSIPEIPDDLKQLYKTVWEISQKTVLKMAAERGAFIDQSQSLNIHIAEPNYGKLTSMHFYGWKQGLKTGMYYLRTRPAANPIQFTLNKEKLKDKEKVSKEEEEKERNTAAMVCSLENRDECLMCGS
T1 sequence (Q7LG56 whole entry): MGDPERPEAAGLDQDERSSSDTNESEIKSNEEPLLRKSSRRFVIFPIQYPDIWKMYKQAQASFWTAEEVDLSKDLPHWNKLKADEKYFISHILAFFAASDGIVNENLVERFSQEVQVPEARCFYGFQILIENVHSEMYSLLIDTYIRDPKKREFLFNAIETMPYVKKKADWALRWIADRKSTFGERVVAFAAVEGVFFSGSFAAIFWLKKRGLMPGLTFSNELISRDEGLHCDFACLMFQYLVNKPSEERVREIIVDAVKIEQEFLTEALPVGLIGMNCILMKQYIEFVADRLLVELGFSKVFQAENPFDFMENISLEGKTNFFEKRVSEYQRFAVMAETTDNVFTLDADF
T1 sequence (P31350 whole entry): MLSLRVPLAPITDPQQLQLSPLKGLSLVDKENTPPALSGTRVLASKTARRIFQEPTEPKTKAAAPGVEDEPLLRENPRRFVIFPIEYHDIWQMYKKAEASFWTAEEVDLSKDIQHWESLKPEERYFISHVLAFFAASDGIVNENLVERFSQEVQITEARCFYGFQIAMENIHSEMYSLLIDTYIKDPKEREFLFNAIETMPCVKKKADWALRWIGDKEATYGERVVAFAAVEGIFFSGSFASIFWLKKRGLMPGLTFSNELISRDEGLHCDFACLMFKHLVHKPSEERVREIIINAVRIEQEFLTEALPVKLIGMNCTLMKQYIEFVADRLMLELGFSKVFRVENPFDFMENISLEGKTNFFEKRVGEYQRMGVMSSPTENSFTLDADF
Summary of the method: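 Calf thymus R1 (1 μg) with cloned mouse R2 (2 μg) expressed in E. coli from pET-M2. CDP reduction was run at 35 °C with DTT as reductant. [³H]dCDP was separated on aminophenylboronate and counted by scintillation.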

Row | RI [1] [%] | IC50 [2] [µM] | Compound
1 | 1.7 |  | CC(=O)N[C@@H](Cc1ccccc1)C(=O)N[C@H](C(=O)N[C@@H](CC(C)C)C(=O)N[C@@H](CC(=O)O)C(=O)N[C@@H](C)C(=O)N[C@@H](CCC(=O)O)C(=O)N[C@@H](Cc1ccccc1)C(=O)O)[C@H](C)O
2 | 18 |  | CC(=O)N[C@@H](Cc1ccccc1)C(=O)N[C@H](C(=O)N[C@@H](Cc1ccccc1)C(=O)N[C@@H](CC(=O)O)C(=O)N[C@@H](C)C(=O)N[C@@H](CC(=O)O)C(=O)N[C@@H](Cc1ccccc1)C(=O)O)[C@H](C)O
3 | 100 |  | CC(=O)N[C@@H](CO)C(=O)N[C@@H](Cc1ccccc1)C(=O)N[C@H](C(=O)N[C@@H](CC(C)C)C(=O)N[C@@H](CC(=O)O)C(=O)N[C@@H](C)C(=O)N[C@@H](CC(=O)O)C(=O)N[C@@H](Cc1ccccc1)C(=O)O)[C@H](C)O
4 | < 3 |  | CC(=O)N[C@@H](CC(C)C)C(=O)N[C@H](C(=O)N[C@@H](CC(C)C)C(=O)N[C@@H](CC(=O)O)C(=O)N[C@@H](C)C(=O)N[C@@H](CC(=O)O)C(=O)N[C@@H](Cc1ccccc1)C(=O)O)[C@H](C)O (Ac-L[aThr]LDADF-OH)
5 |  | > 400 | H-FTLDADF-OH
6 | 3 |  | CC(=O)N[C@@H](Cc1ccccc1)C(=O)N[C@H](C(=O)N[C@@H](CC(C)C)C(=O)N[C@@H](CC(=O)O)C(=O)N[C@@H](CC(=O)O)C(=O)N[C@@H](Cc1ccccc1)C(=O)O)[C@H](C)O
7 | 25 |  | CC(C)C[C@H](NC(=O)[C@@H](NC(=O)[C@H](Cc1ccccc1)NC(=O)[C@@H](N)CO)[C@H](C)O)C(=O)N[C@@H](CC(=O)O)C(=O)N[C@@H](C)C(=O)N[C@@H](CC(=O)O)C(=O)N[C@@H](Cc1ccccc1)C(=O)O
8 | 23 |  | CC(=O)N[C@@H](Cc1ccccc1)C(=O)N[C@H](C(=O)N[C@@H](CC(C)C)C(=O)N[C@@H](CC(=O)O)C(=O)N[C@@H](C)C(=O)N[C@@H](CC(N)=O)C(=O)N[C@@H](Cc1ccccc1)C(=O)O)[C@H](C)O
9 | 34 |  | CC(=O)N[C@@H](Cc1ccccc1)C(=O)N[C@H](C(=O)N[C@@H](CC(C)C)C(=O)N[C@@H](CC(=O)O)C(=O)N[C@@H](C)C(=O)N[C@@H](CC(C)C)C(=O)N[C@@H](Cc1ccccc1)C(=O)O)[C@H](C)O
10 | 2.9 |  | CC(=O)N[C@@H](Cc1ccccc1)C(=O)N[C@H](C(=O)N[C@@H](CC(C)C)C(=O)N[C@@H](C)C(=O)N[C@@H](C)C(=O)N[C@@H](CC(=O)O)C(=O)N[C@@H](Cc1ccccc1)C(=O)O)[C@H](C)O
11 | 10 |  | CC(=O)N[C@@H](Cc1ccc(N)cc1)C(=O)N[C@H](C(=O)N[C@@H](CC(C)C)C(=O)N[C@@H](CC(=O)O)C(=O)N[C@@H](C)C(=O)N[C@@H](CC(=O)O)C(=O)N[C@@H](Cc1ccccc1)C(=O)O)[C@H](C)O
12 | < 3 |  | CC(=O)N[C@H](C(=O)N[C@@H](CC(C)C)C(=O)N[C@@H](CC(=O)O)C(=O)N[C@@H](C)C(=O)N[C@@H](CC(=O)O)C(=O)N[C@@H](Cc1ccccc1)C(=O)O)[C@H](C)O
13 |  | > 400 | Ac-FTLDADL-OH
14 | 10 |  | CC(=O)N[C@@H](Cc1ccc(N=[N+]=[N-])cc1)C(=O)N[C@H](C(=O)N[C@@H](CC(C)C)C(=O)N[C@@H](CC(=O)O)C(=O)N[C@@H](C)C(=O)N[C@@H](CC(=O)O)C(=O)N[C@@H](Cc1ccccc1)C(=O)O)[C@H](C)O
15 | 40 |  | CC(=O)N[C@@H](Cc1ccccc1)C(=O)N[C@H](C(=O)N[C@@H](CC(C)C)C(=O)N[C@@H](CC(N)=O)C(=O)N[C@@H](C)C(=O)N[C@@H](CC(=O)O)C(=O)N[C@@H](Cc1ccccc1)C(=O)O)[C@H](C)O
16 | 28 |  | CC(=O)N[C@@H](Cc1ccccc1)C(=O)N[C@H](C(=O)N[C@@H](CC(C)C)C(=O)N[C@@H](CC(=O)O)C(=O)N[C@@H](C)C(=O)N[C@@H](C)C(=O)N[C@@H](Cc1ccccc1)C(=O)O)[C@H](C)O
17 | 100 |  | CC(=O)N[C@@H](Cc1ccccc1)C(=O)N[C@H](C(=O)N[C@@H](CC(C)C)C(=O)N[C@@H](CC(=O)O)C(=O)N[C@@H](C)C(=O)N[C@@H](CC(=O)O)C(=O)N[C@@H](Cc1ccccc1)C(=O)O)[C@H](C)O (Ac-F[aThr]LDADF-OH)
18 | 2.5 |  | Ac-FLDADF-OH
19 | 2.5 |  | CC(=O)N[C@@H](Cc1ccccc1)C(=O)N[C@H](C(=O)N[C@@H](CC(C)C)C(=O)N[C@@H](CC(=O)O)C(=O)N[C@@H](Cc1ccccc1)C(=O)O)[C@H](C)O
20 |  | > 400 | CC(=O)N[C@H](C(=O)N[C@@H](CC(C)C)C(=O)N[C@@H](CC(=O)O)C(=O)N[C@@H](C)C(=O)N[C@@H](CC(=O)O)C(=O)N[C@@H](Cc1ccccc1)C(=O)O)[C@@H](C)O
21 | 100 |  | CC(=O)N[C@@H](CC(N)=O)C(=O)N[C@@H](CO)C(=O)N[C@@H](Cc1ccccc1)C(=O)N[C@H](C(=O)N[C@@H](CC(C)C)C(=O)N[C@@H](CC(=O)O)C(=O)N[C@@H](C)C(=O)N[C@@H](CC(=O)O)C(=O)N[C@@H](Cc1ccccc1)C(=O)O)[C@H](C)O
22 | < 3 |  | CC(C)C[C@H](NC(=O)[C@@H](NC(=O)[C@@H](N)Cc1ccccc1)[C@H](C)O)C(=O)N[C@@H](CC(=O)O)C(=O)N[C@@H](C)C(=O)N[C@@H](CC(=O)O)C(=O)N[C@@H](Cc1ccccc1)C(=O)O (H-F[aThr]LDADF-OH)
23 | 4.9 |  | CC(=O)N[C@@H](Cc1ccccc1)C(=O)N[C@H](C(=O)N[C@@H](C)C(=O)N[C@@H](CC(=O)O)C(=O)N[C@@H](C)C(=O)N[C@@H](CC(=O)O)C(=O)N[C@@H](Cc1ccccc1)C(=O)O)[C@H](C)O
24 | 9 |  | CC(=O)N[C@@H](Cc1ccccc1)C(=O)N[C@H](C(=O)N[C@@H](CC(C)C)C(=O)N[C@@H](CC(=O)O)C(=O)NCC(=O)N[C@@H](CC(=O)O)C(=O)N[C@@H](Cc1ccccc1)C(=O)O)[C@H](C)O
25 | < 3 |  | CC(=O)N[C@@H](Cc1ccccc1)C(=O)N[C@H](C(=O)N[C@@H](CC(C)C)C(=O)N[C@@H](CC(=O)O)C(=O)N[C@@H](C)C(=O)N[C@@H](CC(=O)O)C(=O)N[C@@H](CC(C)C)C(=O)O)[C@H](C)O (Ac-F[aThr]LDADL-OH)
26 | < 3 | > 400 | Ac-LDADF-OH
27 | 2.1 |  | CC(=O)N[C@@H](Cc1ccccc1)C(=O)N[C@H](C(=O)N[C@@H](CC(C)C)C(=O)N[C@@H](CC(=O)O)C(=O)N[C@@H](C)C(=O)N[C@@H](CC(=O)O)C(=O)N[C@@H](Cc1ccccc1)C(=O)N[C@@H](C)C(=O)N[C@@H](C)C(=O)O)[C@H](C)O (Ac-F[aThr]LDADFAA-OH)
28 | 35 |  | CC(=O)N[C@@H](Cc1ccccc1)C(=O)N[C@H](C(=O)N[C@@H](CC(C)C)C(=O)N[C@@H](CC(=O)O)C(=O)N[C@@H](CC(C)C)C(=O)N[C@@H](CC(=O)O)C(=O)N[C@@H](Cc1ccccc1)C(=O)O)[C@H](C)O
29 | 35 |  | CC(=O)N[C@@H](Cc1ccccc1)C(=O)N[C@H](C(=O)N[C@H](C(=O)N[C@@H](CC(=O)O)C(=O)N[C@@H](C)C(=O)N[C@@H](CC(=O)O)C(=O)N[C@@H](Cc1ccccc1)C(=O)O)C(C)C)[C@H](C)O
30 |  | > 400 | Ac-LTLDADF-OH
